The whole screen tested about 370,000 compounds, of which about 1,200 (0.32%) were called active. What follows is part of a selection rich in actives, with near analogues and random picks from the rest. A number with no mark means an inactive call.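 How the source made its calls: active means inhibition above the mean of all tested compounds plus 3 SD, set per campaign (cut at about 25% in these data); inactive means the rest.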
Each compound was assayed against Tyrosyl-DNA phosphodiesterase 2 (Homo sapiens) (UniProt O95551) (assay: human TDP2 enzyme inhibitors, primary screen, biochemical, epi absorbance, recombinant enzyme (AID 720702;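 further: 0% = DMSO with enzyme and 100% = buffer with substrate but no TDP2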)). Conditions: recombinant TDP2, T5PNP hydrolysis, p-nitrophenol absorbance 415 nm; at 12.8 µM; stronger effect = higher value.
Sequence of Tyrosyl-DNA phosphodiesterase 2 (Homo sapiens) (O95551 whole entry, looked up): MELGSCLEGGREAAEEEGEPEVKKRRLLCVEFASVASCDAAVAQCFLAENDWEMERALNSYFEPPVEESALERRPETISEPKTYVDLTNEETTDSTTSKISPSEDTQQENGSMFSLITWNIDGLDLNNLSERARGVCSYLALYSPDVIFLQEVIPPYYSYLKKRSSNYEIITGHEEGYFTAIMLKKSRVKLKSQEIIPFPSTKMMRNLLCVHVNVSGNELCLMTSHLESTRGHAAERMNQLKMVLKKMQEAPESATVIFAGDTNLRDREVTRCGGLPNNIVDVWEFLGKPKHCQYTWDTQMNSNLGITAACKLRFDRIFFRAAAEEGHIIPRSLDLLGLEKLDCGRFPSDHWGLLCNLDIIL
Outline: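 System – recombinant human TDP2 · Amount – 120 nM TDP2 per well · Buffer or medium – Mg2+-containing Tris-HCl buffer, pH 7.5 · Reagent – T5PNP substrate, 5 mM · Dosing – 12.8 µM single point, 1% DMSO · Incubation – 2 h at 37 °C · Measured by – epi absorbance · Read-out basis – percent inhibition · Benchmarks – high control without enzyme, low control DMSO plus TDP2 · Repeats – singlicate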

SMILES | inhibition
Cc1ccccc1CCC[C@@H](CC1CCCCC1)CN(C)C(=O)Oc1ccccc1 | -0.32%
CCOC(=O)c1c(N)n(Cc2ccccc2)c2nc3ccccc3nc12 | 82.6% (active)
O=C1NC(=O)N(Cc2ccco2)C(=O)/C1=C\c1ccc(-c2ccc(F)cc2)o1 | 26.3% (active)
CCC(C)NC1(c2ccccc2)CCCCC1 (stereo not given) | 5%
COc1cc(Cn2c(N)c(C(=O)NCc3ccco3)c3nc4ccccc4nc32)cc(OC)c1OC | 0.54%
CC(Cc1cccs1)NCc1ccc(Cl)cc1 (stereo not given) | 4.69%
CCC(C)n1c(O)c(/C=N/Nc2nc3c(c(=O)n(C)c(=O)n3C)n2C)c(=O)[nH]c1=S (stereo not given) | -0.24%
Cn1c(C(=O)N2CCC(C(=O)N3CCC4(CC3)OCCO4)CC2)cc2sccc21 | -4.33%
CCOC(=O)c1cccc(C2=C(CNC(=O)c3ccncc3)[C@H]3CC[C@@H](C2)N3Cc2ccccc2)c1 | 4.63%
N[C@@H](Cc1c[nH]c2ccccc12)c1nnc(SCc2c(F)cccc2Cl)o1 | 5.28%
